The record followed here is ChEMBL document CHEMBL1649316, “Using population pharmacokinetics to determine gentamicin dosing during extended daily diafiltration in critically ill patients with acute kidney injury” (Antimicrob Agents Chemother, 2010).

What is called Cmax is the maximum level reached in the sampled fluid or tissue. Broadly, the AUC is the area under the concentration-time curve, a measure of exposure. A higher AUC goes with high exposure.

Holding throughout (format): ADME, organism-based
Series [1] concerns Homo sapiens. The experiment in a line: Cmax in critically ill patient with acute kidney injury at 6 mg/kg, iv administered every 48 hrs. Particulars: in vivo. Also noted: dose 6 mg/kg, route intravenous. The essentials:
(§1)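 Monte Carlo simulation in NONMEM from the final covariate population model. 1,000 simulated subjects per regimen, modelled on a person (70 kg, BMI 23.6 kg/m²). Weight-based doses were given at EDD-f start or 30 min, 1 h, 2 h or 4 h before a 10-h EDD-f session, every 24 h or every 48 h. Targets were Cmax and AUC0-24, assuming an MIC of 1 mg/liter.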

For series [2], the system named is Homo sapiens. The series can be described thus: Cmax in critically ill patient with acute kidney injury at 5 mg/kg, iv administered every 24 hrs. The arrangement: dose 5 mg/kg, route intravenous. Particulars: in vivo. The essentials:
as §1

For series [3], the system named is Homo sapiens. The series can be described thus: AUC (0 to 24 hrs) in critically ill patient with acute kidney injury at 6 mg/kg, iv administered every 48 hrs. The arrangement: time < 24 hr, dose 6 mg/kg, route intravenous. Particulars: in vivo. The essentials:
as §1

For series [4], the system named is Homo sapiens. The experiment in a line: Clearance iv dosed in critically ill patient with acute kidney injury. Particulars: in vivo. The essentials:
(§2)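 Patients were 14 critically ill adults with AKI on EDD-f, 28 doses in total. Gentamicin was given as a 30-min central venous infusion. Arterial plasma was sampled predose and at 15, 30, 60, 120, 180, 300, 480 and 600 min, plus samples between EDD-f sessions. Plasma levels were measured by Synchron LX assay (LOD 0.3 mg/liter). A two-compartment NONMEM model (FOCE with interaction) was fitted with EDD-f as a covariate.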

Series [5] relates to Homo sapiens. The experiment in a line: AUC (0 to 24 hrs) in critically ill patient with acute kidney injury at 5 mg/kg, iv administered every 24 hrs. Also noted: time < 24 hr, dose 5 mg/kg, route intravenous. The note with it: in vivo. The essentials: as §1
Series [6] deals with Homo sapiens. The series can be described thus: Cmax in critically ill patient with acute kidney injury at 4 mg/kg, iv administered as 30 mins infusion. The arrangement: dose 4 mg/kg, route intravenous. Particulars: in vivo, 0.5 h. The essentials:
as §1

Series [7] deals with Homo sapiens. The series can be described thus: Cmax in critically ill patient with acute kidney injury at 5 mg/kg, iv administered as 1 hr infusion. Also noted: dose 5 mg/kg, route intravenous. The note with it: in vivo. The essentials: as §1
The subject of series [8] is Homo sapiens. The series can be described thus: AUC (0 to 24 hrs) in critically ill patient with acute kidney injury at 5 mg/kg, iv administered as 1 hr infusion. Also noted: dose 5 mg/kg, route intravenous. Particulars: in vivo. The essentials: as §1
Series [9] deals with Homo sapiens. The series can be described thus: Clearance in iv dosed critically ill patient with acute kidney injury during extended daily diafiltration. Particulars: in vivo. The essentials:
as §2

The test system of series [10] is Homo sapiens. The experiment in a line: Half life in iv dosed critically ill patient with acute kidney injury during extended daily diafiltration. Particulars: in vivo. In outline: as §2
Series [11] concerns Homo sapiens. The experiment in a line: Half life in iv dosed critically ill patient with acute kidney injury. Particulars: in vivo. The essentials: as §2
In series [12] the test system is Homo sapiens. The series can be described thus: AUC (0 to 24 hrs) in critically ill patient with acute kidney injury at 4 mg/kg, iv administered as 30 mins infusion. The note with it: in vivo. Also noted: time < 24 hr, dose 4 mg/kg, route intravenous. The essentials: as §1

Regarding GENTAMICIN, the Cmax in the series on Homo sapiens [1], in the series with Homo sapiens [2], in the series on Homo sapiens [7] and in the series with Homo sapiens [8] was more than 10 mg/L throughout. The AUC is 88.7 mg·h/L in the series with Homo sapiens [3], 135.7 mg·h/L with Homo sapiens [5], 70 mg·h/L with Homo sapiens [6] and 70 mg·h/L in the series on Homo sapiens [12]. Also, the CL with Homo sapiens [4] stood at 0.23 L/h; in the series on Homo sapiens [9], 2.54 L/h. The results for the t1/2 with Homo sapiens [10] and in the series on Homo sapiens [11] were 13.8 h and 153.4 h, respectively.
